From ChEMBL document CHEMBL1157011, “8-Sulfonyl-substituted tetrahydro-1H-pyrido[4,3-b]indoles as 5-HT6 receptor antagonists” (Eur J Med Chem, 2010)
pIC50, pKi: −log10 of the molar value. One block for each molecule: values may come before it.

Experiments:
[1] = molecular target: T1, 5-hydroxytryptamine receptor 6 (Homo sapiens, UniProt P50406); assay: Antagonist activity at human recombinant 5HT6 receptor expressed in HEK293 cells assessed as inhibition of serotonin-induced cAMP production by LANCE assay; type: functional, cell-based; details: for pIC50: read-out: IC50
Procedure, shortened: (§1)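 HEK-293 cells with a tetracycline-inducible (T-Rex) human 5-HT6 receptor, grown in DMEM/10% FBS with blasticidin S and zeocin and induced with tetracycline the day before. Medium was swapped for HBSS with 1 mM MgCl2, 1 mM CaCl2, IBMX and 5 mM HEPES, pH 7.4. Compounds (0.1% DMSO) were added 15 min at RT, then 10 nM serotonin for 30 min. cAMP read by LANCE; 2 independent experiments in duplicate.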

[2] = molecular target: T2, 5-hydroxytryptamine receptor 1A (Homo sapiens, UniProt P08908); assay: Binding affinity to 5HT1A receptor by radioligand displacement assay
T2 sequence (P08908 whole entry): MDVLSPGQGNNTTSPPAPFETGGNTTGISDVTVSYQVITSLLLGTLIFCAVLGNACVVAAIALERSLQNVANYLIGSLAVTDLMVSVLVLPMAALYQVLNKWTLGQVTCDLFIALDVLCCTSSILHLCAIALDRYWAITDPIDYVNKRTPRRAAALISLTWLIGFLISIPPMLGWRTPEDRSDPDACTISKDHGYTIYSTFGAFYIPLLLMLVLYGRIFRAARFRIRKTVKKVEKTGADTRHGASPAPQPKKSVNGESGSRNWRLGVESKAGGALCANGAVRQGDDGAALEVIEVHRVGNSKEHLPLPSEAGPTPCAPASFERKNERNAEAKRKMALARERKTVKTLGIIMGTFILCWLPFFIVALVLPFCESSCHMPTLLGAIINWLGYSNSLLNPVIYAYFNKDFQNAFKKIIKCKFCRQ

[3] = molecular target: T1, 5-hydroxytryptamine receptor 6; assay: Binding affinity to human recombinant 5HT6 receptor by radioligand displacement assay
Procedure, shortened: (§2)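 Competitive displacement of the corresponding radioligand, run by an outside contract lab under its internal protocols. Data from one representative experiment in duplicate.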

[4] = molecular target: T1, 5-hydroxytryptamine receptor 6; assay: Binding affinity to human recombinant 5HT6 receptor
[5] = molecular target: T3, 5-hydroxytryptamine receptor 2C (Homo sapiens, UniProt P28335); assay: (§3) Binding affinity to 5HT2C receptor by radioligand displacement assay; procedure, shortened: as §2
T3 sequence (P28335 whole entry): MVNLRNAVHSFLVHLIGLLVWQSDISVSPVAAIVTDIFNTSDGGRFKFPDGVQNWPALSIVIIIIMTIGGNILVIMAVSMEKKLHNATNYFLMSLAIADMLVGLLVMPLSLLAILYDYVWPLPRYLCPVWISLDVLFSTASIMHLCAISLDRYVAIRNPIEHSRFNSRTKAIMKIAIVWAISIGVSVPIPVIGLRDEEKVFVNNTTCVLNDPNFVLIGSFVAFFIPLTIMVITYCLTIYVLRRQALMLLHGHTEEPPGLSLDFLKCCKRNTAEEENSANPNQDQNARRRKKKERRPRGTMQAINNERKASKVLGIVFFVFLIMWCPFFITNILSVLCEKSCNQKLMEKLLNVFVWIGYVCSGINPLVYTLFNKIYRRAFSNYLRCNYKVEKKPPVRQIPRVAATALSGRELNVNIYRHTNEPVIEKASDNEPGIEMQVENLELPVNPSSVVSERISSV

[6] = molecular target: 5-hydroxytryptamine receptor 6 (Rattus norvegicus, UniProt P31388); assay: Binding affinity to rat recombinant 5HT6 receptor
[7] = molecular target: T4, 5-hydroxytryptamine receptor 7 (Homo sapiens, UniProt P34969); assay: Binding affinity to 5HT7 receptor by radioligand displacement assay; procedure, shortened: as §2
[8] = molecular target: T1, 5-hydroxytryptamine receptor 6; assay: Antagonist activity at human recombinant 5HT6 receptor expressed in HEK293 cells assessed as inhibition of serotonin-induced cAMP production by LANCE assay relative to serotonin; type: functional, cell-based; procedure, shortened: as §1
[9] = molecular target: 5-hydroxytryptamine receptor 2B (Homo sapiens) (UniProt P41595); assay: Binding affinity to 5HT2B receptor at 1 uM by radioligand displacement assay
Procedure, shortened: (§4)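 Target specificity panel: single-concentration competitive displacement of each target's radioligand, with compound at 1 µM or 10 µM as stated per line. Run by an outside contract lab under its internal protocols; mean ± SE, n = 2.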

[10] = molecular target: T5, Alpha-1D adrenergic receptor (Homo sapiens) (UniProt P25100); assay: Binding affinity to adrenergic Alpha-1D receptor at 1 uM by radioligand displacement assay; procedure, shortened: as §4
T5 sequence (whole entry): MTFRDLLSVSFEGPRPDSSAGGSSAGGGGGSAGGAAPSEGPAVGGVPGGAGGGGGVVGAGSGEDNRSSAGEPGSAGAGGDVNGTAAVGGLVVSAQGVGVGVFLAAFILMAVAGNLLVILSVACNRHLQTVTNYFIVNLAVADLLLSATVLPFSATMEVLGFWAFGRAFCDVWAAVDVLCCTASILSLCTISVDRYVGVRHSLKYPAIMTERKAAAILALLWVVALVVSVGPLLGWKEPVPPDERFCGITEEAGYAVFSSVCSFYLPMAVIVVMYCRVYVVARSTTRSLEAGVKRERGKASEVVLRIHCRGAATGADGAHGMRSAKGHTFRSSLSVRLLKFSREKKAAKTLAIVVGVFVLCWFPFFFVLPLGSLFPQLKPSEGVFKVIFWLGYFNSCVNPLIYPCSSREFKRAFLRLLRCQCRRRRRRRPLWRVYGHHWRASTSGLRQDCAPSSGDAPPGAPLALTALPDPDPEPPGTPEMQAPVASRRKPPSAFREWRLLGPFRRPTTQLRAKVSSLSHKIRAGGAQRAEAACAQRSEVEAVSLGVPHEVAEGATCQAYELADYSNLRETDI

[11] = Binding affinity to glycine transporter at 1 uM by radioligand displacement assay; procedure, shortened: as §4
[12] = molecular target: T4, 5-hydroxytryptamine receptor 7; assay: Binding affinity to 5HT7 receptor at 1 uM by radioligand displacement assay; procedure, shortened: as §4
[13] = molecular target: T6, 5-hydroxytryptamine receptor 2C (Homo sapiens) (UniProt P28335); assay: as §3; procedure, shortened: as §2
T6 sequence (whole entry): T3 sequence (P28335 whole entry)

[14] = molecular target: T7, Alpha-2A adrenergic receptor (Homo sapiens) (UniProt P08913); assay: Binding affinity to adrenergic alpha2A receptor at 1 uM by radioligand displacement assay; procedure, shortened: as §4
T7 sequence (whole entry): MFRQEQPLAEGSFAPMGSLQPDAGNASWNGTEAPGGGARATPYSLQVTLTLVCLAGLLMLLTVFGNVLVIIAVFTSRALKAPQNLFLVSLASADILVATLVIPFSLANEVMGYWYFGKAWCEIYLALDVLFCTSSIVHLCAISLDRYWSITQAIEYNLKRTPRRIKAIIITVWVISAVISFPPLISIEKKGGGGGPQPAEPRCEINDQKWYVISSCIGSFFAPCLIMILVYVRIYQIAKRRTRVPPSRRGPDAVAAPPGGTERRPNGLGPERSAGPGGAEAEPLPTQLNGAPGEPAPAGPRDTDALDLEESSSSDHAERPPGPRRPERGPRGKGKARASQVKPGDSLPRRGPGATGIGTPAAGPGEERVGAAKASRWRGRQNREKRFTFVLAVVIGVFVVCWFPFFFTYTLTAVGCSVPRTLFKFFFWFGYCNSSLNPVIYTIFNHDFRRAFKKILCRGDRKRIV

[15] = molecular target: Sodium-dependent noradrenaline transporter (Homo sapiens) (UniProt P23975); assay: Binding affinity to norepinephrine transporter at 1 uM by radioligand displacement assay; procedure, shortened: as §4
[16] = molecular target: T6, 5-hydroxytryptamine receptor 2C (Homo sapiens); assay: Binding affinity to 5HT2C receptor at 1 uM by radioligand displacement assay; procedure, shortened: as §4
[17] = molecular target: D(3) dopamine receptor (Homo sapiens) (UniProt P35462); assay: Binding affinity to dopamine D3 receptor at 1 uM by radioligand displacement assay; procedure, shortened: as §4
[18] = molecular target: T1, 5-hydroxytryptamine receptor 6; assay: Binding affinity to human recombinant 5HT6 receptor at 1 uM by radioligand displacement assay; procedure, shortened: as §4
[19] = molecular target: Sigma non-opioid intracellular receptor 1 (Homo sapiens) (UniProt Q99720); assay: Binding affinity to sigma 1 receptor at 1 uM by radioligand displacement assay; procedure, shortened: as §4
[20] = molecular target: T8, Alpha-1A adrenergic receptor (Homo sapiens) (UniProt P35348); assay: Binding affinity to adrenergic alpha1A receptor at 1 uM by radioligand displacement assay; procedure, shortened: as §4
T8 sequence (whole entry): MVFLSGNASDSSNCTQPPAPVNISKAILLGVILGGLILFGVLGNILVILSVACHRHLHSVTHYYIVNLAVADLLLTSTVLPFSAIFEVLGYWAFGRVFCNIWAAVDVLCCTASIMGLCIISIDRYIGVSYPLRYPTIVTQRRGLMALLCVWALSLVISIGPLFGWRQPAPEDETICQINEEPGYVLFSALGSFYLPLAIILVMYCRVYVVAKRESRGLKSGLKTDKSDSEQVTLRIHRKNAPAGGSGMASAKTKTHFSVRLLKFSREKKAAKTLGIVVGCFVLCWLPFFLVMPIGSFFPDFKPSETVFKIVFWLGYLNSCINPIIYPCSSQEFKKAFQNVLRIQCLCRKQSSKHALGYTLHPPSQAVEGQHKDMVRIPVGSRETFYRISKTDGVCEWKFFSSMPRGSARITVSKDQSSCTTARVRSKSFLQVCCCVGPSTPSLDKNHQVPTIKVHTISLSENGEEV

[21] = molecular target: 5-hydroxytryptamine receptor 2A (Homo sapiens) (UniProt P28223); assay: Binding affinity to 5HT2A receptor at 1 uM by radioligand displacement assay; procedure, shortened: as §4
[22] = molecular target: T9, Alpha-1B adrenergic receptor (Homo sapiens) (UniProt P35368); assay: Binding affinity to adrenergic Alpha-1B receptor at 1 uM by radioligand displacement assay; procedure, shortened: as §4
T9 sequence (whole entry): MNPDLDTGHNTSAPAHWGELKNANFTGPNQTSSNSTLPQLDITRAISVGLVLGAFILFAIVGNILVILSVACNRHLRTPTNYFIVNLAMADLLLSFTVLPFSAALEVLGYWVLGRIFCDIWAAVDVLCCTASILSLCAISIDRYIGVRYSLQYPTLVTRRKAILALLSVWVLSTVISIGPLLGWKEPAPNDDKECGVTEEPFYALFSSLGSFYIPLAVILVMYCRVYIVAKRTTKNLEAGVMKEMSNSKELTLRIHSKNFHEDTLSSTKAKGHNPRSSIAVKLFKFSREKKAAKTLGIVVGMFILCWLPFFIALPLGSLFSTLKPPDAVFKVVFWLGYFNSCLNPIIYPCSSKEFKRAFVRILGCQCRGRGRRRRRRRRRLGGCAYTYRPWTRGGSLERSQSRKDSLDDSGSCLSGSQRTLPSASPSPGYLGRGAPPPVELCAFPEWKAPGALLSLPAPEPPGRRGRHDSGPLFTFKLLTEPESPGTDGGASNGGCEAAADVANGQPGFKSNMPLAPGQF

[23] = Binding affinity to L-type calcium channel at 1 uM by radioligand displacement assay; procedure, shortened: as §4

T1 sequence (P50406 whole entry): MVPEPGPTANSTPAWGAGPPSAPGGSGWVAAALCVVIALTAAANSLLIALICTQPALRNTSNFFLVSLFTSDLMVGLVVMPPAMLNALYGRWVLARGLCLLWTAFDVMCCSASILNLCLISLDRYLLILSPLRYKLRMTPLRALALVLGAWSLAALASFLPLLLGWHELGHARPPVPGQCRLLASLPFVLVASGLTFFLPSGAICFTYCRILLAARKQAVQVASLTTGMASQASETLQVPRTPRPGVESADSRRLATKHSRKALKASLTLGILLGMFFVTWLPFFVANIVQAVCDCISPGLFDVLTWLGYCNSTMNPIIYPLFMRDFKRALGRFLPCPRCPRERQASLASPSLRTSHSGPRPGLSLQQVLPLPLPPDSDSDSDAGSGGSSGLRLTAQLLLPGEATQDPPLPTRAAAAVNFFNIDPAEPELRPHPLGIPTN
T4 sequence (P34969 whole entry): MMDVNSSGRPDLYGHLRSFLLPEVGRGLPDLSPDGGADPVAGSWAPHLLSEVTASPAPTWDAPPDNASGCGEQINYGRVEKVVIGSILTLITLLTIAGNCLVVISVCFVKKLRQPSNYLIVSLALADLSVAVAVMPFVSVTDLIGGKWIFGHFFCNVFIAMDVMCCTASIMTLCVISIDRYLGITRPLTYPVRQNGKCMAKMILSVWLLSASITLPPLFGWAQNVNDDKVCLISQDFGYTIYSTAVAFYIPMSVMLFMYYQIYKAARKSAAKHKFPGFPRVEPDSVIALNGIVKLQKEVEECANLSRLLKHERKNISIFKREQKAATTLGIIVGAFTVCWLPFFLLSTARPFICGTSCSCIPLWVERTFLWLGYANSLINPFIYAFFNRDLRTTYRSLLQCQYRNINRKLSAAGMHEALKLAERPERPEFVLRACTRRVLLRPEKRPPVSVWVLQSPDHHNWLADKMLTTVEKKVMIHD
Sigma non-opioid intracellular receptor 1 (Homo sapiens), sequence (Q99720 whole entry): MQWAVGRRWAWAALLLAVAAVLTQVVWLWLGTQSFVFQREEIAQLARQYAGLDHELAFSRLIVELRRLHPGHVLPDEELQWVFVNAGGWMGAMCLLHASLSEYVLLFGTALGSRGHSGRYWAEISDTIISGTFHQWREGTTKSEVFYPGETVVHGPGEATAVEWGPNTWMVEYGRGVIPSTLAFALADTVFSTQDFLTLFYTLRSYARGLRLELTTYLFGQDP
Sodium-dependent noradrenaline transporter (Homo sapiens), sequence (P23975 whole entry): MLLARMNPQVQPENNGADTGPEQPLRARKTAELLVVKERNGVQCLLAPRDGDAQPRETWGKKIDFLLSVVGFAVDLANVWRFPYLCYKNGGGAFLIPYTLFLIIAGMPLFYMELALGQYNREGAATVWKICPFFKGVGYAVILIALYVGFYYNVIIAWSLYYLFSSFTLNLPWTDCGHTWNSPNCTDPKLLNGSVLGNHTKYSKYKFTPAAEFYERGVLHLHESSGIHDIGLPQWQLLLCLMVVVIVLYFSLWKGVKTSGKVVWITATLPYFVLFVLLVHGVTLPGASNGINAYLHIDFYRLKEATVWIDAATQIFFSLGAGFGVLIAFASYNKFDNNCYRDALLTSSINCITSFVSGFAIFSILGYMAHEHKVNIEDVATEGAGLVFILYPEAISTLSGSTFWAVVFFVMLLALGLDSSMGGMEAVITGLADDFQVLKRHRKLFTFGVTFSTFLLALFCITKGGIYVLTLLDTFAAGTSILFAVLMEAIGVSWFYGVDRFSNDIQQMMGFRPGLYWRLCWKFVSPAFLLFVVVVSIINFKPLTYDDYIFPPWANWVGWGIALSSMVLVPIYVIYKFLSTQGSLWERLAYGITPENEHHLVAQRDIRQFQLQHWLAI
5-hydroxytryptamine receptor 2B (Homo sapiens), sequence (P41595 whole entry): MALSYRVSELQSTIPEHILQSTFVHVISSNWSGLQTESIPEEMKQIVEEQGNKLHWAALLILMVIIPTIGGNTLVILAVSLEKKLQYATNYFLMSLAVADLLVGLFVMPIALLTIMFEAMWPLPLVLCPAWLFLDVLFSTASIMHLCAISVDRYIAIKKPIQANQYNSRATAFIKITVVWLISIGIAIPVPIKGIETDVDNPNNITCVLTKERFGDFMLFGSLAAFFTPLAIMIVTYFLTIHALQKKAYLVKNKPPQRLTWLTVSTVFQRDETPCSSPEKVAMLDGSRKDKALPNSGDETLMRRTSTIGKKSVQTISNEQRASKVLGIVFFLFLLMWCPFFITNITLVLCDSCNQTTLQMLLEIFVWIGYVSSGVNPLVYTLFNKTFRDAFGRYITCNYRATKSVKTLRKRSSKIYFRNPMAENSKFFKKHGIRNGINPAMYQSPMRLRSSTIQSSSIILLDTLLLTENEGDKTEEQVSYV
D(3) dopamine receptor (Homo sapiens), sequence (P35462 whole entry): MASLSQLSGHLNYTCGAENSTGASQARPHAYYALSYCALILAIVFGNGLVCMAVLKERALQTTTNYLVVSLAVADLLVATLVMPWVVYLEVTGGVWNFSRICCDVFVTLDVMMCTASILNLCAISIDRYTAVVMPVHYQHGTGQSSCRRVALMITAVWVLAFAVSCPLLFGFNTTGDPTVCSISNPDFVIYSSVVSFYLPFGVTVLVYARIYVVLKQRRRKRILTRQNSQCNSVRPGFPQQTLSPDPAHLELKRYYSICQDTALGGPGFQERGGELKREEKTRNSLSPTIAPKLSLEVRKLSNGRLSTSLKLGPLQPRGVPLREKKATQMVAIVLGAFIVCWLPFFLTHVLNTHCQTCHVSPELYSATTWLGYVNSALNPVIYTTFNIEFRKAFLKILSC
5-hydroxytryptamine receptor 2A (Homo sapiens), sequence (P28223 whole entry): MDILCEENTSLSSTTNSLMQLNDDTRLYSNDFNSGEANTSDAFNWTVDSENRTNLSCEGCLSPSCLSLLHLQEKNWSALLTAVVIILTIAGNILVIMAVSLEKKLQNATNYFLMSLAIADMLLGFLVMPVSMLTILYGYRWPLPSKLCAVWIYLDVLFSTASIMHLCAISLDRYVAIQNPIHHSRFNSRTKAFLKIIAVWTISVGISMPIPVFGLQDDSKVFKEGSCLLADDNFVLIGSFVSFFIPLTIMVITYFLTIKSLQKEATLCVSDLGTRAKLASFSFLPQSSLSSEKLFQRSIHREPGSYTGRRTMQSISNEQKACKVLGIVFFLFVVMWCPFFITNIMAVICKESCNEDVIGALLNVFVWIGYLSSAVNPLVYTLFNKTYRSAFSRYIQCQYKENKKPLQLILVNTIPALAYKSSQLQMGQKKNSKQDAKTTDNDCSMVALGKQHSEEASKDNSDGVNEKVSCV
5-hydroxytryptamine receptor 6 (Rattus norvegicus, UniProt P31388), sequence (P31388 whole entry): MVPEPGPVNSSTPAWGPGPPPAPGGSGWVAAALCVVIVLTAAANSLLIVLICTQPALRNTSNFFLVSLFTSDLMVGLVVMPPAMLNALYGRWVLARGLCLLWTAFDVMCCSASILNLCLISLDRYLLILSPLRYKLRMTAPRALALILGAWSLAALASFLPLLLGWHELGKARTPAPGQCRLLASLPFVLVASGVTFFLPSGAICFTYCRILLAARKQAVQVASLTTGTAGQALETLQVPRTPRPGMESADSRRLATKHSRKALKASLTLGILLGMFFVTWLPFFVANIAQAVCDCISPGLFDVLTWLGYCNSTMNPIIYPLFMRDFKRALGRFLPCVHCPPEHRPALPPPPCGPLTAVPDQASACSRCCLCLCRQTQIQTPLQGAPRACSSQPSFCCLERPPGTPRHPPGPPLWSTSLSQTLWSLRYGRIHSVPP

IC50 ([1]; hek293): Not Active
SMILES: CN1CCc2c(c3cc(S(C)(=O)=O)ccc3n2C)C1.Cl

pKi [2]: < 7.00 | pKi [3]: 7.47 | pKi [4]: 7.59 | pKi [5]: 7.12 | pKi [6]: 6.92 | pKi [7]: 8.10 | Imax [8]: 100%
SMILES: Cc1ccc2c(c1)c1c(n2CCc2ccc(C)nc2)CCN(C)C1 [LATREPIRDINE]

pIC50 [1]: 5.41 | Imax [8]: 100%
SMILES: O=S(=O)(Nc1cccc(F)c1)c1ccc2[nH]c3c(c2c1)CN(Cc1ccccc1)CC3

Imax [8]: 100%
SMILES: CN1CCN(S(=O)(=O)c2ccc3[nH]c4c(c3c2)CN(C)CC4)CC1

pIC50 [1]: 5.47 | Imax [8]: 100%
SMILES: CN1CCc2[nH]c3ccc(S(=O)(=O)c4cccnc4)cc3c2C1

Activity [9]: 80% | Activity [10]: 29% | pKi [2]: 8.15 | Activity [3]: Dose-dependent effect | pKi [3]: 8.68 | Activity [11]: 20% | Activity [12]: 80% | Activity [13]: Dose-dependent effect | pKi [5]: 7.41 | Activity [14]: 60% | Activity [15]: 15% | Activity [16]: 80% | Activity [17]: 35% | Activity [18]: 80% | Activity [19]: 60% | Activity [20]: 20% | Activity [7]: Dose-dependent effect | pKi [7]: 7.38 | Activity [21]: 80% | Activity [22]: 37% | Imax [8]: 100% | Activity [23]: 27%
SMILES: CN1CCc2[nH]c3ccc(S(=O)(=O)Nc4cccc(F)c4)cc3c2C1
